A short description of experiment [1]: Antiproliferative activity against human FGFR2-amplified SUM52 cells after 5 days by SRB assay. Particulars: SUM52, 120 h. A general note: In SRB staining, fixed cells bind dye roughly in proportion to their protein.
The next experiment deals with NCI-H520. Nature of the experiment: Antiproliferative activity against human FGFR1-amplified NCI-H520 cells after 7 days by SRB assay. Particulars: NCI-H520, 168 h.
In the next experiment the test system is SW780. Nature of the experiment: Antiproliferative activity against human FGFR3-amplified SW780 cells after 5 days by SRB assay. Particulars: SW780, 120 h.
Experiment [2] addresses Fibroblast growth factor receptor 4 (Homo sapiens, UniProt P22455). Nature of the experiment: Inhibition of human recombinant His-tagged FGFR4 cytoplasmic domain ([…] residues) expressed in baculovirus using Tyr-4 peptide after 1 hr by FRET-based Z'-Lyte assay.
In experiment [3] the target is Fibroblast growth factor receptor 3 (Homo sapiens, UniProt P22607). Kind of experiment: Inhibition of human recombinant His-tagged FGFR3 cytoplasmic domain (399 to 806 residues) expressed in baculovirus using Tyr-4 peptide after 1 hr by FRET-based Z'-Lyte assay.
Fibroblast growth factor receptor 3, sequence (P22607 whole entry, the tested form may be a part): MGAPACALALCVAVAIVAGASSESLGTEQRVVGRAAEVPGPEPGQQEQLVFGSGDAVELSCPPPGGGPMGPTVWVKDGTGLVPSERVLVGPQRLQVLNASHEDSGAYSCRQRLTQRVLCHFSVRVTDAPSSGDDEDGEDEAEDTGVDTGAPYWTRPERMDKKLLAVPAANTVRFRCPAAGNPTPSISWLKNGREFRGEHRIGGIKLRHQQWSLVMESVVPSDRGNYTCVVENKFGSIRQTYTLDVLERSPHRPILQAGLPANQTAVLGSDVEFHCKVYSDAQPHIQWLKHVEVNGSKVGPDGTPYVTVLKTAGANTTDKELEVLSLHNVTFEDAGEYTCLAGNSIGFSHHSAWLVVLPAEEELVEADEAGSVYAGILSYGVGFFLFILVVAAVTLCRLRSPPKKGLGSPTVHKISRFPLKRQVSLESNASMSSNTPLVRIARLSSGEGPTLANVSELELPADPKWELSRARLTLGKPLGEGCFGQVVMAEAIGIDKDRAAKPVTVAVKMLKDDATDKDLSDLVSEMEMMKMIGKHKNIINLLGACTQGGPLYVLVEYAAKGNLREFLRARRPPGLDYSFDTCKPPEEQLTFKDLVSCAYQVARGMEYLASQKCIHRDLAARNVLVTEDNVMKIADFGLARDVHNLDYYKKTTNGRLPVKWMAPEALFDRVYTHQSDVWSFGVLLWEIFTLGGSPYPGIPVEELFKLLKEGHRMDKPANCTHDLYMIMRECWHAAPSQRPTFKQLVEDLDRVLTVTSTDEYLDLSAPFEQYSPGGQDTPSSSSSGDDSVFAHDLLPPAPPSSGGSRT
A further experiment concerns NCI-H1299. Kind of experiment: Antiproliferative activity against human NCI-H1299 cells after 5 days by SRB assay. It counts as functional, cell-based. The conditions noted are these: NCI-H1299, 120 h. The method, boiled down: (§1)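 Grown in α-MEM + 5% FBS at 37 °C, 5% CO2. Seeding per well: 3000 (H661), 1000 (PC9), 400 (H460, H1299), attached overnight. Cells were dosed with a 3-fold serial dilution from DMSO stocks for 5 days. Then cold TCA fixation, 0.4% SRB staining, solubilisation in 10 mM Tris pH 10.5, absorbance at 490 nm. IC50 was derived from the curves.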

The next experiment concerns L02. Nature of the experiment: Cytotoxicity against human HL7702 cells assessed as cell viability after 72 hrs by CCK-8 assay. The conditions noted are these: L02, 72 h. The format is cell-based. The method, boiled down: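 Log-phase HL7702 cells were plated at ~3000 cells/well and treated 24 h later with compound or vehicle for 72 h. CCK-8 was added for 3 h and OD450 minus OD650 measured. Viability = (As−Ac)/(Ab−Ac)×100, with Ac a cell-free blank and Ab the vehicle control.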

Another experiment has as its system PC-9. Nature of the experiment: Antiproliferative activity against human PC9 cells after 5 days by SRB assay. It counts as functional, cell-based. The conditions noted are these: PC-9, 120 h. The method, boiled down:
as §1

The subject of a further experiment is NCI-H460. Nature of the experiment: Antiproliferative activity against human NCI-H460 cells after 5 days by SRB assay. Particulars: NCI-H460, 120 h. It counts as functional, cell-based. An outline of the steps:
as §1

The test system of another experiment is NCI-H661. Kind of experiment: Antiproliferative activity against human NCI-H661 cells after 5 days by SRB assay. It counts as functional, cell-based. Particulars: NCI-H661, 120 h. The method, boiled down: as §1

Molecules are shown by their SMILES.

Fibroblast growth factor receptor 4, sequence (P22455 whole entry, the tested form may be a part): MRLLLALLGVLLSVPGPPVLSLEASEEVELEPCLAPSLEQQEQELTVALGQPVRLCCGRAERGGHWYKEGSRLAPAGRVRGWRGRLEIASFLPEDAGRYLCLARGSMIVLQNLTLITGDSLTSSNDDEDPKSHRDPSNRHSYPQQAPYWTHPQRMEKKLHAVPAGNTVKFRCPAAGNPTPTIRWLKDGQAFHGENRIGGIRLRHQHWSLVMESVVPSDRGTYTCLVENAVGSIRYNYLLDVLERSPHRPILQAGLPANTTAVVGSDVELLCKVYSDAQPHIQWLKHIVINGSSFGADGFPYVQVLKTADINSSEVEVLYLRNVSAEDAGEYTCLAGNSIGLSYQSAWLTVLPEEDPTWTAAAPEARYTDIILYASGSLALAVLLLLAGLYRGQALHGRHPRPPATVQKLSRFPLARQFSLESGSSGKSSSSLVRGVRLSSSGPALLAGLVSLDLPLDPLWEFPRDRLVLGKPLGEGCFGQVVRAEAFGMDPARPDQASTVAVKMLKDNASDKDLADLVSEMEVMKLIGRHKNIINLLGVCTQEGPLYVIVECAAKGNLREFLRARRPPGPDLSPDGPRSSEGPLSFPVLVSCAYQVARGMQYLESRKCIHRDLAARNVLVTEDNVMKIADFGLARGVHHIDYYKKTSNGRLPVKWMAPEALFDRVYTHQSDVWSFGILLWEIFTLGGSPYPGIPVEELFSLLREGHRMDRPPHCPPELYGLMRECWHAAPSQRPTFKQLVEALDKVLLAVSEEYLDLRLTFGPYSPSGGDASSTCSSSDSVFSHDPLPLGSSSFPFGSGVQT

As usually defined, the IC50 is the concentration at which inhibition is half-maximal. For `CNc1ncc2c(n1)N(C1CCN(C(=O)/C=C/CN(C)C)CC1)C(=O)N(c1c(Cl)c(OC)cc(OC)c1Cl)C2`, the IC50 in [1] amounted to 2 nM; with NCI-H520, 56.2 nM; in the experiment on SW780, 5.2 nM.

`C=CC(=O)Nc1cccc(CN2C(=O)N(c3c(Cl)c(OC)cc(OC)c3Cl)Cc3cnc(NCCCCN(CC)CC)nc32)c1`: the IC50 in experiment [1] was 2.9 nM; in the experiment with NCI-H520, 121 nM; in the experiment on SW780, 277 nM.

`COc1cc(OC)c(Cl)c(N2Cc3cnc(NC(C)C)nc3N(C3CCN(C(=O)/C=C/CN(C)C)CC3)C2=O)c1Cl`: the IC50 was found to be 0.65 nM in experiment [1], 4.91 nM in the experiment on NCI-H520 and 12.3 nM with SW780.

In the case of `COc1cc(OC)c(Cl)c(N2Cc3cnc(Nc4cccc(C)c4)nc3N(C3CCN(C(=O)/C=C/CN(C)C)CC3)C2=O)c1Cl`, the IC50 was 1.1 nM in experiment [1], 5.3 nM in the experiment with NCI-H520 and 15.1 nM with SW780.

Regarding `COc1cc(OC)c(Cl)c(N2Cc3cnc(NC4CCOC4)nc3N(C3CCN(C(=O)/C=C/CN(C)C)CC3)C2=O)c1Cl` (stereo not drawn), the IC50 in experiment [1] is 4 nM; in the experiment with NCI-H520 it was 70 nM; in the experiment with SW780, 32 nM.

Regarding `CCN(CC)CCCCNc1ncc2cc(-c3cc(OC)cc(OC)c3)c(NC(=O)NC(C)(C)C)nc2n1` [PD-173074], the figures for the IC50 (in experiment [1]; in the experiment on SW780) were 12.3 nM and 84.3 nM, respectively.

`COc1cc(OC)c(Cl)c(N2Cc3cnc(Nc4cccc(F)c4)nc3N(C3CCN(C(=O)/C=C/CN(C)C)CC3)C2=O)c1Cl`: the IC50 in experiment [1] is 1.1 nM; in the experiment on NCI-H520, 6.5 nM; in the experiment with SW780, 9 nM.

With `COc1ccccc1Nc1ncc2c(n1)N(C1CCN(C(=O)/C=C/CN(C)C)CC1)C(=O)N(c1c(Cl)c(OC)cc(OC)c1Cl)C2`, the IC50 in experiment [1] was 3.3 nM; in the experiment on NCI-H520 it was 39.8 nM; in the experiment on SW780, 27.5 nM.

`COc1cccc(Nc2ncc3c(n2)N(C2CCN(C(=O)/C=C/CN(C)C)CC2)C(=O)N(c2c(Cl)c(OC)cc(OC)c2Cl)C3)c1`: the IC50 in experiment [1] worked out at 1 nM; in the experiment with NCI-H520, 19.3 nM; in the experiment with SW780, 5.4 nM.

In the case of `COc1cc(OC)c(Cl)c(N2Cc3cnc(N(C)C)nc3N(C3CCN(C(=O)/C=C/CN(C)C)CC3)C2=O)c1Cl`, the IC50 in experiment [1] was 224 nM; in [2], over 1000 nM; in the experiment on NCI-H520, 2420 nM; in experiment [3], over 1000 nM; in the experiment with SW780 it was 570 nM.

As for `COc1cc(OC)c(Cl)c(N2Cc3cnc(NC4CCCCC4)nc3N(C3CCN(C(=O)/C=C/CN(C)C)CC3)C2=O)c1Cl`, the IC50 in [1] turned out to be 0.84 nM; in the experiment on NCI-H520, 13.6 nM; with SW780 it was 14.5 nM.

With `COc1cc(OC)c(Cl)c(N2Cc3cnc(NC4CCOCC4)nc3N(C3CCN(C(=O)/C=C/CN(C)C)CC3)C2=O)c1Cl`, the figures for the IC50 (in experiment [1]; in the experiment with NCI-H520; in the experiment on SW780) were 0.57 nM, 7.82 nM and 3.34 nM, respectively.

As to `COc1cc(OC)c(Cl)c(N2Cc3cnc(Nc4ccccc4)nc3N(C3CCN(C(=O)/C=C/CN(C)C)CC3)C2=O)c1Cl`, the IC50 with NCI-H1299 stood at 2480 nM; in experiment [1], 0.65 nM; in the experiment on NCI-H520, 4.14 nM; in the experiment with L02, 1890 nM; with PC-9, 1260 nM; with NCI-H460 it was 1400 nM. The figures for the IC50 in the experiment with SW780 and in the experiment on NCI-H661 were 9.73 nM and 2750 nM, respectively.

Regarding `COc1ccc(Nc2ncc3c(n2)N(C2CCN(C(=O)/C=C/CN(C)C)CC2)C(=O)N(c2c(Cl)c(OC)cc(OC)c2Cl)C3)cc1`, the IC50 in experiment [1] came to 0.8 nM; in the experiment on NCI-H520, 3 nM; with SW780, 0.3 nM.
